Assay results taken from ChEMBL document CHEMBL1156534, “Hemopressin is an inverse agonist of CB1 cannabinoid receptors” (Proc Natl Acad Sci U S A, 2007).
Active and inactive are the calls of the source.

Legend:
Rattus norvegicus [1] = test: Antihyperalgesic effects in Wistar rat assessed as reduction of carrageenan-induced paw pressure at 100 ug/kg, po after 3 hrs; assay type: functional, organism-based
Method in brief: (§1)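 Male Wistar rats (200 g) received carrageenan 200 μg/paw intraplantar in saline into the right hind paw. Peptide was given at the same time: intraplantar 10 μg/paw, intrathecal 0.5 or 5 μg/kg, or oral 50 or 100 μg/kg; saline-treated rats served as controls. Paw-pressure withdrawal threshold (force ramp 16 g/s) was read at 0 and 3 h. n = 6–8.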

[2] = molecular target: T1, Type-1 angiotensin II receptor (Homo sapiens) (UniProt P30556); test: Antagonist activity at AT1 angiotensin receptor expressed in SKNSH cells at 100 nM by ELISA relative to control; assay type: functional, cell-based; parameters: scale not given: the % may be the effect or the level left
T1 sequence (whole entry): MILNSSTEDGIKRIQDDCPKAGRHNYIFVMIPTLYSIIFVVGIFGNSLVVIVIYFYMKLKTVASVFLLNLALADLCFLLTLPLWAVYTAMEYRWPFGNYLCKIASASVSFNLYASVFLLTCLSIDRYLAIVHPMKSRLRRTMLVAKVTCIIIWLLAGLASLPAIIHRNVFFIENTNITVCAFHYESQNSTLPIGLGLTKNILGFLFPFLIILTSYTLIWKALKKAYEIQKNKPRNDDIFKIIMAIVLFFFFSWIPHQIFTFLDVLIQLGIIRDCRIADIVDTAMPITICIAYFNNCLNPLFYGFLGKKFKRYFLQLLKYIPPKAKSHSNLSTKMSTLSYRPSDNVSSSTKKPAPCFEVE

[3] = molecular target: Cannabinoid receptor 2 (Homo sapiens) (UniProt P34972); test: Antagonist activity at CB2 receptor expressed in HEK293 cells assessed as blockade of secreted alkaline phosphatase activity at 1 uM after 6 hrs relative to control; assay type: functional, cell-based
Chain of Cannabinoid receptor 2 (Homo sapiens) (P34972 whole entry): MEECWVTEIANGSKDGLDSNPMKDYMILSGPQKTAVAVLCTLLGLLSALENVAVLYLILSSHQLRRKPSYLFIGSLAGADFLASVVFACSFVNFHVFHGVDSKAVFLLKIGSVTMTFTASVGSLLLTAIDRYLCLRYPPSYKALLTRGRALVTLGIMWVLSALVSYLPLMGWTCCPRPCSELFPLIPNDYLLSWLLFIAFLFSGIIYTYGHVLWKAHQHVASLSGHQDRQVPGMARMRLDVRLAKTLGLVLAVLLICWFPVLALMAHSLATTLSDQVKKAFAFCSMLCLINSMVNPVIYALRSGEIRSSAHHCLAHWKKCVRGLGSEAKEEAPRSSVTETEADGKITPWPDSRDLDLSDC
Method in brief: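 HEK-293 cells transfected with 5 μg pCRE-SeAP plus 1 μg Flag-tagged CB₁ or CB₂ receptor, 30,000 cells/well, serum-starved 16–18 h. Stimulated 6 h in serum-free medium with 10 μM forskolin and 100 nM agonist, without or with 1 μM test peptide. Supernatant diluted in pH 7.2 buffer, heated 65°C 20 min, then CSPD chemiluminescence read. Mean ± SEM, n = 6.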

[4] = molecular target: T2, Alpha-2A adrenergic receptor (Homo sapiens) (UniProt P08913); test: Antagonist activity at alpha2A adrenergic receptor expressed in SKNSH cells assessed as blockade of clonidine-induced increase in antibody recognition at 100 nM by ELISA relative to control; assay type: functional, cell-based; parameters: scale not given: the % may be the effect or the level left
T2 sequence (whole entry): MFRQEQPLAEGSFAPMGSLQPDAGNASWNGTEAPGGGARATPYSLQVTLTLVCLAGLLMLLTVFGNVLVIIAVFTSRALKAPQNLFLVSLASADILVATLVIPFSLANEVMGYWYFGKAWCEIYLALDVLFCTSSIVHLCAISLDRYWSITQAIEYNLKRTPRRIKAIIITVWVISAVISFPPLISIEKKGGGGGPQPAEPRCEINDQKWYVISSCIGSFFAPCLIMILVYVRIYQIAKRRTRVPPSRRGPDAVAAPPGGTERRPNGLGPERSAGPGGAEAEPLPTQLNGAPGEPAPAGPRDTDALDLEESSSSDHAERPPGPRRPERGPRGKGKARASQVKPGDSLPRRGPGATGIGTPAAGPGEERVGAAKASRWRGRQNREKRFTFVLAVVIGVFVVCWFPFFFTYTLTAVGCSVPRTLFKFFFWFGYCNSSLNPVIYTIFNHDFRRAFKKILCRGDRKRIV

Mus musculus = test: Effect on motor coordination in C57BL/6 mouse at […], ip after 1 hrs; assay type: functional, organism-based
[5] = molecular target: Delta-type opioid receptor (Homo sapiens) (UniProt P41143); test: Antagonist activity at delta opioid receptor expressed in SKNSH cells assessed as blockade of deltorphin 2-induced increase in antibody recognition at 100 nM by ELISA relative to control; assay type: functional, cell-based; parameters: scale not given: the % may be the effect or the level left
Chain of Delta-type opioid receptor (Homo sapiens) (P41143 whole entry): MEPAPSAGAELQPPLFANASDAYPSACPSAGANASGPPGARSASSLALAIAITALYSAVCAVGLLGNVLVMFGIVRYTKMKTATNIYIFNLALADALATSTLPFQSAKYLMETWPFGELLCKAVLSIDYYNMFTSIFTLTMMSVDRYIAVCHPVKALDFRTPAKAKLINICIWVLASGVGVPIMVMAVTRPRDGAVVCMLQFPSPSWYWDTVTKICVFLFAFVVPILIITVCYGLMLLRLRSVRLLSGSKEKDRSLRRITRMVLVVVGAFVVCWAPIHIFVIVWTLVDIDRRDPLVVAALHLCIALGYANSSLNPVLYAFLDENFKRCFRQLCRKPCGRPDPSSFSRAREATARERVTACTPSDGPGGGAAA

[6] = molecular target: Cannabinoid receptor 2 (Homo sapiens) (UniProt P34972); test: Antagonist activity at CB2 receptor expressed in SKNSH cells assessed as blockade of Hu210-induced increase in antibody recognition at 100 nM by ELISA relative to control; assay type: functional, cell-based; parameters: scale not given: the % may be the effect or the level left
[7] = molecular target: Cannabinoid receptor 1 (Homo sapiens) (UniProt P21554); test: Antagonist activity at CB1 receptor expressed in Neuro 2A cells assessed as blockade of Hu210-mediated increase in number of neurite outgrowth at 10 uM after 16 hrs; assay type: functional, cell-based
Chain of Cannabinoid receptor 1 (Homo sapiens) (P21554 whole entry): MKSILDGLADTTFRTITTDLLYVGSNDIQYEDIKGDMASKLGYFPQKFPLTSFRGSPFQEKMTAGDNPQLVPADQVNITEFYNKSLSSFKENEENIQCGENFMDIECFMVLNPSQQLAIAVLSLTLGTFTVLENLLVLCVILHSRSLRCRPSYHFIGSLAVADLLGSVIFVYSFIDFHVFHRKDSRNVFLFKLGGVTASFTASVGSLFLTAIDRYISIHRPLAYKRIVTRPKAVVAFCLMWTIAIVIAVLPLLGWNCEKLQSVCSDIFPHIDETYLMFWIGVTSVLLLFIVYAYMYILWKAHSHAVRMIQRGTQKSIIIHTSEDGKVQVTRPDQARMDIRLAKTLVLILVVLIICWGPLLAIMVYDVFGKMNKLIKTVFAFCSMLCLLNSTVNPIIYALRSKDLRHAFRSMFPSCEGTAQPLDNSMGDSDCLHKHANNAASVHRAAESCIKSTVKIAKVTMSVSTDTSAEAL
Method in brief: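 Neuro 2A cells transfected with Flag-tagged CB1 or CB2 were exposed 16 h in 0.1% FBS medium to 100 nM Hu-210 with or without 10 μM peptide. The percentage of cells extending neurites was scored and normalized to untreated cells (100%). Mean ± SE of triplicate experiments.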

[8] = molecular target: Delta-type opioid receptor (Homo sapiens) (UniProt P41143); test: Antagonist activity at delta opioid receptor expressed in HEK293 cells assessed as blockade of deltorphin 2-mediated decrease in secreted alkaline phosphatase activity at 1 uM after 6 hrs relative to control; assay type: functional, cell-based
Method in brief: (§2)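 HEK-293 cells transiently co-transfected with pCRE-SeAP and a Flag-tagged receptor, 30,000 cells/well on poly-L-lysine. They were serum-starved 16–18 h, then exposed 6 h in serum-free medium to 10 μM forskolin (omitted for β2) plus the receptor agonist (100 nM), with or without peptide (1 μM). Heat-treated supernatant SeAP was read by CSPD chemiluminescence. Mean ± SEM, n = 6.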

Rattus norvegicus [9] = test: Antihyperalgesic effects in Wistar rat assessed as reduction of carrageenan-induced paw pressure at 10 ug/kg, intraplantar after 3 hrs; assay type: functional, organism-based; method in brief: as §1
[10] = molecular target: T2, Alpha-2A adrenergic receptor (Homo sapiens); test: Antagonist activity at alpha2A adrenergic receptor expressed in HEK293 cells assessed as blockade of clonidine-mediated decrease in secreted alkaline phosphatase activity at 1 uM after 6 hrs relative to control; assay type: functional, cell-based; method in brief: as §2
[11] = molecular target: T2, Alpha-2A adrenergic receptor (Homo sapiens); test: Antagonist activity at alpha2A adrenergic receptor expressed in HEK293 cells assessed as blockade of secreted alkaline phosphatase activity at 1 uM after 6 hrs relative to control; assay type: functional, cell-based; method in brief: as §2
[12] = molecular target: T3, Cannabinoid receptor 2 (Rattus norvegicus) (UniProt Q9QZN9); test: Antagonist activity at Long-Evans rat spleen CB2 receptor assessed as blockade of Hu210-mediated decrease in adenylate cyclase activity; assay type: functional, tissue-based
T3 sequence (whole entry): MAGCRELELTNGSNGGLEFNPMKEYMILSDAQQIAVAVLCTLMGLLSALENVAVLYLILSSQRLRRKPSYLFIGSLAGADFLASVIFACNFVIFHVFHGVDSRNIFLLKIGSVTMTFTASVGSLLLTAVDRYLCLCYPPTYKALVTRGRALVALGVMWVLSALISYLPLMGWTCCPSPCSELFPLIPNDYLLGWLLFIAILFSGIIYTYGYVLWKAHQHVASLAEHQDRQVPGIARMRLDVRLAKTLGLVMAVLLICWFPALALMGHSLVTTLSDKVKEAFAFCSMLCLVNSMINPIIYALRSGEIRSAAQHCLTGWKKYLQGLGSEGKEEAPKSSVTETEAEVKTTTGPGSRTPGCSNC
Method in brief: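 Membranes (10 μg) came from striatum (CB1) or spleen (CB2). They were tested in GTPγS-binding or adenylyl cyclase assays with Hu-210 and test ligand (0–1 μM), or with Hu-210 curves with or without 10 μM peptide; a 1 μM single-point combination was also used. Mean ± SE of triplicates.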

[13] = molecular target: T1, Type-1 angiotensin II receptor (Homo sapiens); test: Antagonist activity at AT1 angiotensin receptor expressed in HEK293 cells assessed as blockade of secreted alkaline phosphatase activity at 1 uM after 6 hrs relative to control; assay type: functional, cell-based; method in brief: as §2

In the case of `CC(C)C[C@H](NC(=O)[C@H](Cc1ccccc1)NC(=O)[C@H](CCCCN)NC(=O)[C@H](Cc1ccccc1)NC(=O)[C@H](CC(N)=O)NC(=O)[C@@H](NC(=O)[C@@H]1CCCN1)C(C)C)C(=O)N[C@@H](CO)C(=O)N[C@@H](Cc1cnc[nH]1)C(=O)O` [HEMOPRESSIN], the Activity (Rattus norvegicus [1]) is reported as “Active”, the Activity [2] is reported as 110% and the Activity [3] is reported as 0.94. The Activity [4] was 130%, the Activity (Mus musculus) was “inactive” and the Activity [5] was 131%. The Activity [6] was 108%, the Activity [7] was “Active” and the Activity [8] was 0.59. The Activity (Rattus norvegicus [9]) was “Active”, the Activity [10] was 0.53 and the Activity [11] was 0.92. For the same compound, the Activity [12] was “inactive” and the Activity [13] was 0.98.
